{"source": "ChEMBL document CHEMBL4364284", "about": "“Design, Synthesis, and Efficacy Testing of Nitroethylene- and 7-Nitrobenzoxadiazol-Based Flavodoxin Inhibitors against Helicobacter pylori Drug-Resistant Clinical Strains and in Helicobacter pylori-Infected Mice” (J Med Chem, 2019)", "note": "Activity calls are given as the source filed them. The calls are words filed in the database; no cut-off is given here."}
{"test_system": "not listed separately", "experiment": "Therapeutic index, ratio of MCC50 for human HeLa cells to MIC for inhibition of flavodoxin in Mnz-resistant Helicobacter pylori NCTC 11637 ATCC 43504 assessed as reduction in bacterial growth", "format": "toxicity", "conditions": "read-out: TI", "summary_of_the_method": "(§1)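 TI is MCC50/MIC. For MCC50, HeLa cells (30 000/well, DMEM with 10% FBS) were exposed to compound at 25–1000 μM final. Viability by XTT at 450/650 nm; MCC50 is the concentration giving 50% lysis from viability curves. Run twice in triplicate.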"}
{"smiles": "Cc1ncc(N)n1CCO", "selectivity ratio": "> 4.4"}
{"smiles": "O=[N+]([O-])CCc1cc(C(F)(F)F)cc(C(F)(F)F)c1", "selectivity ratio": "> 18"}
{"smiles": "Cc1ncc([N+](=O)[O-])n1CCO", "note": "[METRONIDAZOLE]", "selectivity ratio": "> 5.3"}
{"target": "T1, Flavodoxin (Helicobacter pylori (strain ATCC 700392 / 26695) (Campylobacter pylori)) (UniProt O25776)", "T1 sequence (whole entry)": "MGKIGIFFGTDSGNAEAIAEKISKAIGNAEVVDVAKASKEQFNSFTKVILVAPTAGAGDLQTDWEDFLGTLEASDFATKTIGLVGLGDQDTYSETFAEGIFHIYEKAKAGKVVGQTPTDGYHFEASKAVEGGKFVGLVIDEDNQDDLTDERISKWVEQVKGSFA", "experiment": "Inhibition of flavodoxin in Mnz-resistant Helicobacter pylori NCTC 11637 ATCC 43504 assessed as reduction in bacterial growth measured after 48 hrs by resazurin staining-based microdilution method", "conditions": "Helicobacter pylori NCTC 11637 = CCUG 17874 = ATCC 43504", "summary_of_the_method": "(§2)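 Broth microdilution in brain heart infusion with 4% FBS. Inoculum diluted to OD600 0.01. Two-fold dilutions from a DMSO stock cover 64–0.031 μg/mL, with DMSO ≤1% v/v. Incubated 48 h at 37 °C under microaerophilic conditions. MIC is the lowest concentration giving complete growth inhibition, read by resazurin colour change and confirmed by spotting on blood agar. Run twice in triplicate.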", "units": {"MIC": "µM"}}
{"smiles": "Cc1ncc(N)n1CCO", "MIC": 227}
{"smiles": "O=[N+]([O-])CCc1cc(C(F)(F)F)cc(C(F)(F)F)c1", "MIC": 56}
{"smiles": "Cc1ncc([N+](=O)[O-])n1CCO", "note": "[METRONIDAZOLE]", "MIC": 187}
{"test_system": "not listed separately", "experiment": "Therapeutic index, ratio of MCC50 for human HeLa cells to MIC for inhibition of flavodoxin in metronidazole-resistant Helicobacter pylori isolate 3 assessed as reduction in bacterial growth", "format": "toxicity", "conditions": "read-out: TI", "summary_of_the_method": "as §1"}
{"smiles": "O=[N+]([O-])CCc1cc(C(F)(F)F)cc(C(F)(F)F)c1", "selectivity ratio": 9}
{"test_system": "Staphylococcus aureus", "experiment": "Effect on growth of Staphylococcus aureus ATCC 1228 after 48 hrs by resazurin-dye based microdilution assay", "format": "organism-based", "conditions": "not given"}
{"smiles": "Cc1ncc(N)n1CCO", "Activity": "Non-Toxic"}
{"smiles": "O=[N+]([O-])CCc1cc(C(F)(F)F)cc(C(F)(F)F)c1", "Activity": "Non-Toxic"}
{"smiles": "Cc1ncc([N+](=O)[O-])n1CCO", "note": "[METRONIDAZOLE]", "Activity": "Non-Toxic"}
{"target": "T1, Flavodoxin (Helicobacter pylori (strain ATCC 700392 / 26695) (Campylobacter pylori))", "experiment": "Inhibition of flavodoxin in Helicobacter pylori SS1 assessed as reduction in bacterial growth measured after 48 hrs by resazurin staining-based microdilution method", "conditions": "not given", "summary_of_the_method": "as §2", "units": {"MIC": "µM"}}
{"smiles": "Cc1ncc(N)n1CCO", "MIC": "> 453"}
{"smiles": "O=[N+]([O-])CCc1cc(C(F)(F)F)cc(C(F)(F)F)c1", "MIC": 223}
{"smiles": "Cc1ncc([N+](=O)[O-])n1CCO", "note": "[METRONIDAZOLE]", "MIC": 2.9}
{"test_system": "not listed separately", "experiment": "Toxicity in NMRI mouse infected with Helicobacter pylori SS1 assessed as change in appetite at 10 to 20 mg/100g, po administered daily via gavage for 8 days starting from 1 week post-infection", "format": "organism-based", "conditions": "in vivo", "summary_of_the_method": "(§3)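 Female 6-week-old SPF NMRI mice infected orogastrically with Hp SS1 on days 1 and 3. Compound in 5–10% DMSO/olive oil (100 μL) given by daily oral gavage for 8 days from day 8. Body weight and appetite were monitored during treatment; infected controls received vehicle alone.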"}
{"smiles": "O=[N+]([O-])CCc1cc(C(F)(F)F)cc(C(F)(F)F)c1", "Activity": "Non-Toxic"}
{"test_system": "not listed separately", "experiment": "Therapeutic index, ratio of MCC50 for human HeLa cells to MIC for inhibition of flavodoxin in rifampicin-resistant Helicobacter pylori isolate 5 assessed as reduction in bacterial growth", "format": "toxicity", "conditions": "read-out: TI", "summary_of_the_method": "as §1"}
{"smiles": "O=[N+]([O-])CCc1cc(C(F)(F)F)cc(C(F)(F)F)c1", "selectivity ratio": 9}
{"target": "T1, Flavodoxin (Helicobacter pylori (strain ATCC 700392 / 26695) (Campylobacter pylori))", "experiment": "Binding affinity to Helicobacter pylori flavodoxin by isothermal titration calorimetric method", "conditions": "not given"}
{"smiles": "Cc1ncc(N)n1CCO", "Activity": "Active"}
{"smiles": "O=[N+]([O-])CCc1cc(C(F)(F)F)cc(C(F)(F)F)c1", "Activity": "Active"}
{"smiles": "Cc1ncc([N+](=O)[O-])n1CCO", "note": "[METRONIDAZOLE]", "Activity": "Active"}
{"test_system": "Escherichia coli", "experiment": "Effect on growth of Escherichia coli DH5[alpha] after 48 hrs by resazurin-dye based microdilution assay", "format": "organism-based", "conditions": "not given"}
{"smiles": "Cc1ncc(N)n1CCO", "Activity": "Non-Toxic"}
{"smiles": "O=[N+]([O-])CCc1cc(C(F)(F)F)cc(C(F)(F)F)c1", "Activity": "Non-Toxic"}
{"smiles": "Cc1ncc([N+](=O)[O-])n1CCO", "note": "[METRONIDAZOLE]", "Activity": "Non-Toxic"}
{"test_system": "Helicobacter pylori", "experiment": "Antibacterial activity against Helicobacter pylori SS1 infected in NMRI mouse assessed as bacterial eradication at 20 mg/100g, po administered daily via gavage for 8 days starting from 1 week post-infection and measured 8 days post-last dose", "format": "functional, organism-based", "conditions": "not given", "summary_of_the_method": "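Female 6-week-old SPF NMRI mice, 7 per condition, infected orogastrically on days 1 and 3 with 100 μL Hp SS1 (5 × 10^8 CFU/mL). From day 8, compound given daily by oral gavage for 8 days in 100 μL of 5–10% DMSO/95–90% olive oil. Sacrificed day 24; stomach homogenate CFU/g counted after 5 days microaerophilic culture at 37 °C. Infected vehicle-treated controls; Mann-Whitney U and unpaired t tests, p ≤ 0.05.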"}
{"smiles": "O=[N+]([O-])CCc1cc(C(F)(F)F)cc(C(F)(F)F)c1", "Activity": "Active"}
{"test_system": "not listed separately", "experiment": "Therapeutic index, ratio of MCC50 for human HeLa cells to MIC for inhibition of flavodoxin in clarithromycin/metronidazole-resistant Helicobacter pylori isolate 4 assessed as reduction in bacterial growth", "format": "toxicity", "conditions": "read-out: TI", "summary_of_the_method": "as §1"}
{"smiles": "O=[N+]([O-])CCc1cc(C(F)(F)F)cc(C(F)(F)F)c1", "selectivity ratio": 9}
{"test_system": "not listed separately", "experiment": "Toxicity in NMRI mouse infected with Helicobacter pylori SS1 assessed as change in body weight at 10 to 20 mg/100g, po administered daily via gavage for 8 days starting from 1 week post-infection", "format": "organism-based", "conditions": "in vivo", "summary_of_the_method": "as §3"}
{"smiles": "O=[N+]([O-])CCc1cc(C(F)(F)F)cc(C(F)(F)F)c1", "Activity": "Non-Toxic"}
{"target": "T1, Flavodoxin (Helicobacter pylori (strain ATCC 700392 / 26695) (Campylobacter pylori))", "experiment": "Inhibition of flavodoxin in Helicobacter pylori ATCC 700392 26695 assessed as reduction in bacterial growth measured after 48 hrs by resazurin staining-based microdilution method", "conditions": "Helicobacter pylori 26695", "summary_of_the_method": "as §2", "units": {"MIC": "µM"}}
{"smiles": "Cc1ncc(N)n1CCO", "MIC": 453}
{"smiles": "O=[N+]([O-])CCc1cc(C(F)(F)F)cc(C(F)(F)F)c1", "MIC": 56}
{"smiles": "Cc1ncc([N+](=O)[O-])n1CCO", "note": "[METRONIDAZOLE]", "MIC": 12}
{"test_system": "not listed separately", "experiment": "Therapeutic index, ratio of MCC50 for human HeLa cells to MIC for inhibition of flavodoxin in Helicobacter pylori ATCC 700392 26695 assessed as reduction in bacterial growth", "format": "toxicity", "conditions": "HeLa cells versus Helicobacter pylori ATCC 700392 26695, read-out: TI", "summary_of_the_method": "as §1"}
{"smiles": "Cc1ncc(N)n1CCO", "selectivity ratio": "> 2.2"}
{"smiles": "O=[N+]([O-])CCc1cc(C(F)(F)F)cc(C(F)(F)F)c1", "selectivity ratio": "> 18"}
{"smiles": "Cc1ncc([N+](=O)[O-])n1CCO", "note": "[METRONIDAZOLE]", "selectivity ratio": "> 83"}
{"test_system": "not listed separately", "experiment": "Therapeutic index, ratio of MCC50 for human HeLa cells to MIC for inhibition of flavodoxin in clarithromycin/metronidazole-resistant Helicobacter pylori isolate 6 assessed as reduction in bacterial growth", "format": "toxicity", "conditions": "read-out: TI", "summary_of_the_method": "as §1"}
{"smiles": "O=[N+]([O-])CCc1cc(C(F)(F)F)cc(C(F)(F)F)c1", "selectivity ratio": 9}
{"test_system": "not listed separately", "experiment": "Toxicity in NMRI mouse assessed as change in body weight at 10 to 20 mg/100g, po administered daily via gavage for 8 days", "format": "organism-based", "conditions": "in vivo, 192 h"}
{"smiles": "O=[N+]([O-])CCc1cc(C(F)(F)F)cc(C(F)(F)F)c1", "Activity": "Non-Toxic"}
{"test_system": "not listed separately", "experiment": "Cytotoxicity against human HeLa cells assessed as reduction in cell viability by XTT assay", "format": "cell-based", "conditions": "read-out: MCC50", "summary_of_the_method": "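HeLa cells grown in DMEM with 10% FBS, penicillin and streptomycin at 37 °C, 5% CO2; 30 000 cells/well. XTT viability read at 450 and 650 nm. MCC50 (50% lysis) came from viability-versus-concentration curves. Two experiments, each in triplicate.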", "units": {"CC50": "µM"}}
{"smiles": "Cc1ncc(N)n1CCO", "CC50": "> 1000"}
{"smiles": "O=[N+]([O-])CCc1cc(C(F)(F)F)cc(C(F)(F)F)c1", "CC50": "> 1000"}
{"smiles": "Cc1ncc([N+](=O)[O-])n1CCO", "note": "[METRONIDAZOLE]", "CC50": "> 1000"}
{"target": "T1, Flavodoxin (Helicobacter pylori (strain ATCC 700392 / 26695) (Campylobacter pylori))", "experiment": "Binding affinity to Helicobacter pylori flavodoxin by thermal upshift assay", "conditions": "not given"}
{"smiles": "Cc1ncc(N)n1CCO", "Activity": "Active"}
{"smiles": "O=[N+]([O-])CCc1cc(C(F)(F)F)cc(C(F)(F)F)c1", "Activity": "Active"}
{"smiles": "Cc1ncc([N+](=O)[O-])n1CCO", "note": "[METRONIDAZOLE]", "Activity": "Active"}
{"test_system": "not listed separately", "experiment": "Therapeutic index, ratio of MCC50 for human HeLa cells to MIC for inhibition of flavodoxin in metronidazole-resistant Helicobacter pylori isolate 2 assessed as reduction in bacterial growth", "format": "toxicity", "conditions": "read-out: TI", "summary_of_the_method": "as §1"}
{"smiles": "O=[N+]([O-])CCc1cc(C(F)(F)F)cc(C(F)(F)F)c1", "selectivity ratio": 9}
{"test_system": "not listed separately", "experiment": "Therapeutic index, ratio of MCC50 for human HeLa cells to MIC for inhibition of flavodoxin in Helicobacter pylori SS1 assessed as reduction in bacterial growth", "format": "toxicity", "conditions": "HeLa cells versus Helicobacter pylori SS1, read-out: TI", "summary_of_the_method": "as §1"}
{"smiles": "O=[N+]([O-])CCc1cc(C(F)(F)F)cc(C(F)(F)F)c1", "selectivity ratio": "> 4.5"}
{"smiles": "Cc1ncc([N+](=O)[O-])n1CCO", "note": "[METRONIDAZOLE]", "selectivity ratio": "> 345"}
{"test_system": "not listed separately", "experiment": "Therapeutic index, ratio of MCC50 for human HeLa cells to MIC for inhibition of flavodoxin in metronidazole-resistant Helicobacter pylori isolate 1 assessed as reduction in bacterial growth", "format": "toxicity", "conditions": "read-out: TI", "summary_of_the_method": "as §1"}
{"smiles": "O=[N+]([O-])CCc1cc(C(F)(F)F)cc(C(F)(F)F)c1", "selectivity ratio": 9}
